The list is not random: actives were taken first. Their share in the collection is about 9.8%.
Rad51 HR inh: Rad51 (human) homologous recombination inhibition | Q06609 | actives 0.085% (n = 200,000) | hRad51 DNA strand exchange, fluorescence dequenching | inhibition, % at 10 µM | AID 1385;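 active = inhibition above 40% at the single screening dose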;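 also: 0% = DMSO control wells and 100% = blanks with heterologous ssDNA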
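Material: hRad51 filaments on single-stranded DNA; Reagent: Donor/quencher-labelled 47-bp dsDNA substrate; Compound: 10 µM final, single point; Schedule: 37 °C 15-min filament assembly, 30-min compound preincubation, 15-min exchange; Technique: FRET fluorescence, excitation 485 nm, emission 520 nm; Benchmarks: control wells and blank wells on each plate.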
Lmaj promast: inhibitors of Leishmania major promastigote growth; actives 9% (n = 200,000); Leishmania major promastigotes, resazurin fluorescence viability; inhibition, % at 10 µM; in the data active = inhibition above about 50%;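 also: promastigotes grown with compound for 44 hours at 28 °C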
WT yeast gro inh: growth inhibition of WT yeast, mitochondrial fusion screen; mitochondrial fusion phenotypic screen, WT strain; inhibition, % at 10 µM; AID 1362; actives 2.1% (n = 190,000); in the data active = inhibition above about 58%; tested in S. cerevisiae
PMI act satM6P: increases human PMI activity with near-saturating mannose 6-phosphate; activation factor at 20 µM; AID 1216; coupled PMI enzyme assay, resazurin fluorescence, 20 min; stronger effect = higher value; 1 = untreated enzyme, 0 = substrate-free blank; P34949; actives 0.34% (n = 190,000);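 active = activation factor of 2 or more at 20 µM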
Target sequence (P34949 whole entry, looked up): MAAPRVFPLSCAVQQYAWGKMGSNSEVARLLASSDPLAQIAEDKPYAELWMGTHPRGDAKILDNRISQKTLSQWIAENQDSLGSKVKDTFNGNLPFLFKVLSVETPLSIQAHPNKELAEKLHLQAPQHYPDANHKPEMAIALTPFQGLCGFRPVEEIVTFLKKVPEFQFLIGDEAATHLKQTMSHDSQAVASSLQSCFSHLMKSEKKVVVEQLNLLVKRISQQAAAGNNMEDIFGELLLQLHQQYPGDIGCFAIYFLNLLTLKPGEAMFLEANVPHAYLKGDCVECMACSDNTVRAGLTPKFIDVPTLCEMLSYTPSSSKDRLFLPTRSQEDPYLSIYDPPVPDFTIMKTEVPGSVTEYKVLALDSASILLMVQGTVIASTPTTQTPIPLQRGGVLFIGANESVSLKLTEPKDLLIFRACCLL
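Test system: human PMI in coupled enzyme assay; Input: PMI at 15 ng/mL final; Medium: HEPES buffer, pH 7.4; Schedule: 20 min incubation at room temperature; Technique: resorufin fluorescence at Ex 544/Em 590 nm; Compound: 20 µM single dose; Probe or stimulus: Near-saturating mannose-6-phosphate, 1.0 mM.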
PMI act: increases human mannose-6-phosphate isomerase activity; P34949; purified human PMI, coupled resazurin fluorescence, 20 min; stronger effect = higher value; 1 = vehicle control, 0 substrate-free wells; activation factor at 20 µM; actives 0.005% (n = 190,000);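 active = activation factor of 2 or more at 20 µM, relative to plate controls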
Calpain2 inh: blocks pig calpain II enzyme activity; inhibition, % at 16 µM; actives 0.37% (n = 220,000); AID 1236; purified calpain II, fluorogenic peptide substrate, 30 min;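 active = inhibition above about 50%, limit read from the data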
Numbers without * were called inactive.

Cc1cc(C(=O)CN2C(=O)NC3(CCCc4ccccc43)C2=O)c(C)n1Cc1ccccc1 (stereo not drawn) was read as Rad51 HR inh 3, Lmaj promast 53*, WT yeast gro inh 16, PMI act satM6P 0.9, PMI act 0.8 and Calpain2 inh -193.
Cc1nn(-c2cccc(C(F)(F)F)c2)c(=O)c2noc(C)c12 was read as Rad51 HR inh 6 and Calpain2 inh 1.
Screening Cc1cc(Cl)cc(Cl)c1OCCCCN(C)C returned Rad51 HR inh 0, Lmaj promast 86*, WT yeast gro inh 14, PMI act satM6P 1, PMI act 1 and Calpain2 inh 13.
`CCCCn1nc(C(=O)Nc2cc(S(=O)(=O)N(C)C)ccc2C)c2ccccc2c1=O` gave Calpain2 inh -25.
O=C(CC12CC3CC(CC(C3)C1)C2)N1CCN(S(=O)(=O)c2cccs2)CC1 was read as Lmaj promast -1, WT yeast gro inh -8, PMI act satM6P 1, PMI act 0.9 and Calpain2 inh 17.
For CN(C)c1cccc(C(=O)OCC(=O)Nc2ccccc2-c2ccccc2)c1 the results were Rad51 HR inh -3, Lmaj promast -2, WT yeast gro inh 6, PMI act satM6P 0.8, PMI act 0.8 and Calpain2 inh -13.
`COc1ccc(/C=C/C(=O)OCC(=O)c2c(N)n(C)c(=O)n(C)c2=O)c(OC)c1` gave Rad51 HR inh 7, Lmaj promast -9, WT yeast gro inh -28, PMI act satM6P 0.9, PMI act 0.9 and Calpain2 inh -8.
For Cc1cccn2c(=O)c(/C=C(\C#N)C(N)=O)c(N3CCN(Cc4ccc5c(c4)OCO5)CC3)nc12 the results were Rad51 HR inh 2, Lmaj promast 65*, WT yeast gro inh -23, PMI act satM6P 1, PMI act 0.9 and Calpain2 inh -10.
Nc1nc(Nc2cccc(F)c2)nc(NCc2ccco2)c1[N+](=O)[O-] was read as Rad51 HR inh 16 and Calpain2 inh 6.
For Cc1nc2c(C(=O)NCc3cccs3)cnn2c(C)c1Cc1ccccc1 the results were Rad51 HR inh -2, Lmaj promast 54*, WT yeast gro inh -5, PMI act satM6P 1, PMI act 0.9 and Calpain2 inh -46.
`CCOC(=O)c1nccnc1C(=O)Nc1ccc(C(F)(F)F)cc1` gave Rad51 HR inh -7, Lmaj promast -2, WT yeast gro inh 4, PMI act satM6P 1.1, PMI act 1.1 and Calpain2 inh 35.
For Cc1cc(N2CCN(c3ccccc3Cl)CC2)n2cc(-c3ccccc3)nc2n1 the results were Rad51 HR inh 8, Lmaj promast 49, WT yeast gro inh 74*, PMI act satM6P 0.9, PMI act 0.9 and Calpain2 inh -77.
`COc1ccc(OC)c(/C(O)=C/C(=O)C(=O)Nc2cc(C)ccc2OC)c1` gave Rad51 HR inh -3, Lmaj promast 93*, WT yeast gro inh 0, PMI act satM6P 1, PMI act 1.1 and Calpain2 inh -109.
For Cc1cc(C)c(C(=O)COC(=O)c2ccc([N+](=O)[O-])o2)cc1C the results were Rad51 HR inh 25, Lmaj promast -2, WT yeast gro inh 30, PMI act satM6P 0.8, PMI act 1.2 and Calpain2 inh -76.
`O=C(O)c1cc(NN=Nc2cccc([N+](=O)[O-])c2)cc([N+](=O)[O-])c1` gave Rad51 HR inh 15 and Calpain2 inh 27.
Screening COc1ccc(CC(=O)NCCc2ccc(Cl)cc2Cl)cc1 returned Rad51 HR inh 25, Lmaj promast 3, WT yeast gro inh 2, PMI act satM6P 1.1, PMI act 1.1 and Calpain2 inh 26.
For COc1ccc(C(NC=O)c2cc(OC)c(OC)cc2Br)cc1OC (stereo not drawn) the results were Rad51 HR inh 2, Lmaj promast -1, WT yeast gro inh 17, PMI act satM6P 0.9, PMI act 0.9 and Calpain2 inh 13.
For CCOC(=O)C1=C(C(F)(F)F)Nc2ncnn2C1c1cc(OC)c(OC)cc1OC (stereo not drawn) the results were Rad51 HR inh -4, Lmaj promast -1, WT yeast gro inh 15, PMI act satM6P 1.1, PMI act 1.1 and Calpain2 inh -14.
Screening COc1ccc(C(=O)NCC(C)(C)SCc2c(C)cc(C)cc2C)cc1 returned Rad51 HR inh 10, Lmaj promast 3, WT yeast gro inh 35, PMI act satM6P 1, PMI act 0.9 and Calpain2 inh 56*.
`c1ccc(-c2nc(-c3nccc4ccccc34)oc2-c2ccccc2)cc1` gave Rad51 HR inh -3 and Calpain2 inh -180.
Screening O=C(COC(=O)c1cc(=O)[nH]c2ccccc12)c1cccs1 returned Rad51 HR inh -1, Lmaj promast -6, WT yeast gro inh -4, PMI act satM6P 1, PMI act 1 and Calpain2 inh -55.
For COCCN(C(=O)Cc1cccs1)C(C(=O)NC1CCCC1)c1cc(OC)c(OC)c(OC)c1 (stereo not drawn) the results were Rad51 HR inh 11, Lmaj promast 3, WT yeast gro inh -10, PMI act satM6P 1.1, PMI act 1.1 and Calpain2 inh -20.
For C/C(=N/NC(=O)CNC(=O)c1ccccn1)c1cccc([N+](=O)[O-])c1 the results were Rad51 HR inh -4, Lmaj promast -4, WT yeast gro inh 0, PMI act satM6P 1.1, PMI act 1 and Calpain2 inh -2.
Screening OC(COCc1ccc(Cl)cc1)CN1CCN(CC(O)COCc2ccc(Cl)cc2)CC1 (stereo not drawn) returned Rad51 HR inh 3, Lmaj promast 100*, WT yeast gro inh 58*, PMI act satM6P 1.1, PMI act 1 and Calpain2 inh 1.
For Cc1nonc1C1CCCN1Cc1cn[nH]c1-c1ccc(-c2ccccc2)cc1 (stereo not drawn) the results were Lmaj promast 39, WT yeast gro inh 58*, PMI act satM6P 0.8, PMI act 0.8 and Calpain2 inh 11.
Cc1ccc(N(C(=O)CCC(=O)Nc2cc(C)on2)C(C(=O)NC2CCCC2)c2cccs2)cc1 (stereo not drawn) was read as Rad51 HR inh 1, Lmaj promast 54*, WT yeast gro inh 19, PMI act satM6P 1, PMI act 1 and Calpain2 inh -18.
`Cc1ccc2c(CC(=O)OCC(=O)Nc3ccc(Cl)cn3)coc2c1` gave Rad51 HR inh -8, Lmaj promast 51*, WT yeast gro inh 10, PMI act satM6P 0.8, PMI act 0.9 and Calpain2 inh 8.
For Cc1coc(C)c1C(=O)CC1(O)C(=O)Nc2cc(Cl)cc(Cl)c21 (stereo not drawn) the results were Rad51 HR inh 2, Lmaj promast 19, WT yeast gro inh 67*, PMI act satM6P 0.8, PMI act 0.9 and Calpain2 inh 7.
`COc1ccc(/C=N/Nc2nc(Nc3ccccc3)nc(N3CCCC3)n2)cc1[N+](=O)[O-]` gave Rad51 HR inh 4, Lmaj promast -2, WT yeast gro inh 9, PMI act satM6P 1, PMI act 1.1 and Calpain2 inh -72.
CCC(=O)NC(=S)NNC(=O)c1ccc(OC)cc1 was read as Rad51 HR inh 5, Lmaj promast 0, WT yeast gro inh -26, PMI act satM6P 0.8, PMI act 0.8 and Calpain2 inh 9.

Bioassay records: PubChem, several laboratories
